Assay results reported in the EternaBench riboswitch data.

System: MS2 coat protein
Experiment: apparent Kd, MS2 coat protein; higher = weaker binding; RNA-MaP array; FMN 200 µM where present
Summary of the method: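 Green signal from SNAP-549-labelled MS2 coat protein was normalised to red-channel RNA signal and to the median Fmax of control clusters. The protein was titrated from 0.7 or 1.5 nM, doubling to 3 µM, without and then with constant ligand, over designs transcribed by stalled E. coli RNA polymerase on Illumina sequencing-chip clusters, in 100 mM Tris-HCl pH 7.5, 80 mM KCl, 4 mM MgCl2, BSA, DTT, yeast tRNA and Tween-20. The apparent Kd is the median of filtered per-cluster binding-curve fits.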

[1] = designed as: OFF switch for flavin mononucleotide, no ligand
[2] = ligand present: flavin mononucleotide, designed as: OFF switch for flavin mononucleotide
[3] = designed as: ON switch for flavin mononucleotide, no ligand
[4] = ligand present: flavin mononucleotide, designed as: ON switch for flavin mononucleotide

| Sequence | apparent Kd [1] | apparent Kd [2] | apparent Kd [3] | apparent Kd [4] |
| --- | --- | --- | --- | --- |
| UUACUAUUACAGAAGGUUAAAUAAUAUAUAAAUGAAGGAUAUGUAACAUGAGGAUCACCCAUGUUUCACCCACAUGAGGAUCAU | 9.63 nM | 9.57 nM | – | – |
| CGCUUUGUACAUGAGGAUCACCCAUGUUAAUAUGUGGUAGUCAGAAGGCAUUGUUUGAGAUAUUAUGAGGAUAUGAUUAGUCUG | – | – | 73.2 nM | 43.6 nM |
| ACUUCACAUGAGGAUCACCCAUGUCAGGCCGGACUAGGAUAUUAUCAUGCAGCGUAACCGUAAGAAGGAGUUGGAU | – | – | 88.3 nM | 187 nM |
| CUCAUGUAAGGAUAUCAGUAGUAAAAAAAUAAAAUUACUACUGAGAAGGUACAUGAGGAUCACCCAUGUCCUUG | 38.8 nM | 21.6 nM | – | – |
| AACGUGUGAGGAUAUGCACGAGUGACAGGGAGGCUGUCACAGCAGAAGGUACAUGAGGAUCACCCAUGUGAAAU | 24.9 nM | 20.6 nM | – | – |
| UGAUCUUGUGUUAGGAUAUGCUGGUUUUUUUUUCAGCAGAAGGGACAUGAGGAUCACCCAUGUUCUCUCUUUUU | 12.8 nM | 17.3 nM | – | – |
| GAGCUUGAUGAGAAGGGUUACAUGAGGAUCACCCAUGUCGACCUUGGCGUAACAGGAUAUCAUCGGGCUCUGUGCGUUGACCCA | 23.7 nM | 120 nM | – | – |
| CGGAUCAAUACAGGAUAUGGUGACGCACAUGAGGAUCACCCAUGUCCGCAGCGUGCUAAGCACGCCCAGAAGGGUAUUGAUUCG | – | – | 738 nM | 68.3 nM |
| ACCAUACAUGAGGAUCACCCAUGUUAGGAUAUGAGAGACCCACAUAGUCCUGGUAGCAUCAGAAGGAGCAGGGU | 20.6 nM | 23.7 nM | – | – |
| UUUUAACAUGAGGAUCACCCAUGUGAGGAUAUCGAAAUUUAUAUUAAUAUUAUUUAAUCGAGAAGGCACAUUUU | 110 nM | 118 nM | – | – |
| AGCGAGGUAGGAUAUACAUGAGGAUCACCCAUGUGCUUGCAUGGCGUGGAACGUCGAGGUAGAAGGGCCGCGCC | 24.2 nM | 35.7 nM | – | – |
| UGAUUGAGAUUGUAGGAUAUUGGAAAAGCCACAUGAGGAUCACCCAUGUCAAAAAAAAAAAAAAACAAGAAGGGCGGUUUUAGUUA | – | – | 72.9 nM | 61.8 nM |
| GGAUAGGACAGAGGAUAUACGUGCUAGAGAUACUAGCAAAAUUUCCUCACAUGAGGAUCACCCAUGUAGAAGGAUGUCCUAUCG | 5.3 nM | 7.61 nM | – | – |
| AUAAAUGAGGAGGAUAUCGAAUCGGAAACGAUUCGAGAAGGCCUAACAUGAGGAUCACCCAUGUUCCUUAAAUA | 28.8 nM | 42.2 nM | – | – |
| UUCAGACAUGAGGAUCACCCAUGUGAGGAUAUGAUGCGAUCGUCGAAAGACGAUAGCAUCAGAAGGCACAUAUG | 167 nM | 315 nM | – | – |
| GUAGCAUACCGAGGAUAUUCAAAUAAUAAAUAAACAUGAGGAUCACCCAUGUGGCGAAAGCCUAGGGAGAAGGCGGAAUGCUAC | – | – | 48.2 nM | 16.9 nM |
| CCUCGACAUGAGGAUCACCCAUGUAAGGAUAUGUUGACGAGCCAGAAAUGGCUGGUCAACAGAAGGUAUAUGUA | 31.9 nM | 121 nM | – | – |
| CCUCCCUGAGGAUAUCCACCCUCAUACAUGAGGAUCACCCAUGUUCAUCCGUGGCUACCCGGAGAAGGCAGCUCUC | 44.9 nM | 41.8 nM | – | – |
| AUACAUGUCCGAGGAUAUCUGGAAACAUUUUCAAGAGAAGGCGGACAUGAGGAUCACCCAUGUCUCUCCUCAUCAAAUCCAAGU | 7.84 nM | 46.6 nM | – | – |

| Sequence | apparent Kd [1] | apparent Kd [2] | apparent Kd [3] | apparent Kd [4] |
| --- | --- | --- | --- | --- |
| AAUUAUUUGUAGAAGGAAGGAGAUUUUGUAUUCUUAGGAUAUACUAUUACAUGAGGAUCACCCAUGUUUGAAGGGUUGCUAUGU | 74.2 nM | 82.2 nM | – | – |
| UUGGAGGUCGUAGGAUAUGUAGGAUAUUCCUACAUGAGGAUCACCCAUGUUGACAUGGAAGAAGGACAGAAGGACGAUGUCCAU | – | – | 367 nM | 6.26 nM |
| GUCAGCUCGUGAGGAUAUACAACACUGCUUCGGCAUUGUAUUAAGAUCACAUGAGGAUCACCCAUGUAGAAGGCACGAGCUGAU | 9.1 nM | 109 nM | – | – |
| GUAGAGUAGUGAGGAUAUACGAGAUCGAUAGAUCGGCGAUCCAUUAAUACAUGAGGAUCACCCAUGUAGAAGGCACUUCUCUAC | 6.31 nM | 76.7 nM | – | – |
| UCAUAUUUACAAGGAUAUCAAUUAUUUAUACAUCCUACAUGAGGAUCACCCAUGUUUUUAUAUUUUGAGAAGGUGUAAUGUCGG | – | – | 44.4 nM | 40.4 nM |
| GGAUAGGACAGAGGAUAUACGUGCUAGAGAUUCUAGCAAAAUUUCCUCACAUGAGGAUCACCCAUGUAGAAGGCUGUCCUAUCG | 15.6 nM | 321 nM | – | – |
| GGCGAACGGGCUUACAUGAGGAUCACCCAUGUAGACUCAUGGUAGGAUAUGCUGUACAAAGUACAGCAGAAGGGCCGGUGAGCU | – | – | 89.1 nM | 43.5 nM |
| CAUGUCCUCACAGGAUAUGCUGGACUUUGUCCAGCAGAAGGGUGUUAACAUGAGGAUCACCCAUGUGGACAUGAUAUAUUUAAU | – | – | 933 nM | 69.8 nM |
| UUAAAUCAUGUAGGAUAUGCAUGGCCAAGCUAGGCAGAAGGACAUGAGGAUCACCCAUGUUAUAGCUACCAAGUAAGGUGGCAA | 32.9 nM | 279 nM | – | – |
| CACAUGAGGAUCACCCAUGUACUUAAUAUAAAUGUCAGAACCAGAAGGACCAGUUGAUUUGACCGGUAGGAUAUGGGCGGACCG | – | – | 18.1 nM | 6.89 nM |
| UGUUUGUGACAGAAGGGCAUUUACAUGAGGAUCACCCAUGUUCAUCAUUGCAGGAUAUGUAUUUCAUGAGGAUCACCUAUGCUC | – | – | 201 nM | 71.1 nM |
| CUGAGGUCAGGAUAUGCAUGGCGGGACUUGCGUCGUGGCGUGGAGAAGGGACAUGAGGAUCACCCAUGUGGAGC | 59.8 nM | 57 nM | – | – |
| CGACGAGUGGAGAAGGACUUUGACUAGUACAGGGUAGGAUAUCCACAUGAGGAUCACCCAUGUAGGAUACUUAUUGGGCCGCCU | 10.3 nM | 49 nM | – | – |
| GUGGUUGUCGUAGGAUAUGUAGGAUAUUCCUACAUGAGGAUCACCCAUGUUCGCAUGGAAGAAGGACAGAAGGACGAUGACCAC | – | – | 1250 nM | 10.2 nM |
| UUCUUUCCUCAUGUACAUGAGGAACAUGAGGAUCACCCAUGUAGAAGGAUUUCAAUUAAAUUAAAAUAGGAUAUACAUAUAUUU | 15.8 nM | 16.4 nM | – | – |
| AUUUUGUGAGGAUAUGUGGCUUCGAUCGUAAAAUCGAGGCUACAGAAGGCACAUGAGGAUCACCCAUGUUCCUA | 19 nM | 205 nM | – | – |
| GAAAAACAUGAGGAUCACCCAUGUAAGGAUAUGCUGAAAAACACGGAAAAAACGUGCAGCAGAAGGUACAAAAG | 63.2 nM | 83.3 nM | – | – |
| AAACCGUGUGGAGGAUAUGCAGUUGAGGUGAGGUGGCAACUCUAUACGACCGCAGAAGGCCACAUGAGGAUCACCCAUGUAGGU | 293 nM | 61.5 nM | – | – |
| GCUGAAUGAACAUGAGGAUCACCCAUGUACAGGAAACUGAAUGAGGAUAUCCAUAGCAAAGCUAUGGAGAAGGCAUGGGUCAGC | – | – | 338 nM | 94 nM |

| Sequence | apparent Kd [1] | apparent Kd [2] | apparent Kd [3] | apparent Kd [4] |
| --- | --- | --- | --- | --- |
| AUUUUAUAAUAGAAGGUAGACUUCAUGAGGAUCACCCAUGUGUUGGUACUAAGGAUAUGUAAUAACAUGAGGAUCACCCAUGUU | – | – | 16.1 nM | 15.2 nM |
| AAUAUAGAGCUGGAAUAAAACACAACAUGAGGAUCACCCAUGUAGGAUAUCAGCACGAUAAGUGCUGAGAAGGACAUCCAGCUC | 14.7 nM | 14.2 nM | – | – |
| ACCUUACAUGAGGAUCACCCAUGUUAGGAUAUCUCGCCUGCGCUAACAAAGCGCAGGCAGAGAAGGGACGCGGG | 28.5 nM | 31.8 nM | – | – |
| AAAAAACAUGAGGAUCACCCAUGUCAGGAUAUGAAAAAAAAAAAAAAAAAAAAAAAAAUCAGAAGGGACAAAAA | 66.4 nM | 36.1 nM | – | – |
| UGCAGCGUGCACAUGAGGAUCACCCAUGUGCCAGUGAACGCACAGGAUAUGCAAUCGUACGGCUAGCAGAAGGGUGGGUCUCAC | – | – | 7.65 nM | 6.45 nM |
| GUGCGGUCAGGAUAUGCAUGGCGGGACUUGCGUCGUGGCGUGGAGAAGGGACAUGAGGAUCACCCAUGUGGAGG | 107 nM | 84.9 nM | – | – |
| UAAAAGCUAGGAUAUACAUGAGGAUCACCCAUGUAAUCUCUCACUUACACGGAGGAUCGUAGAAGGAGCACAAA | 21.7 nM | 55.6 nM | – | – |
| UUAAUGUGAGGAUAUGGUAAAGAUAAGAUGAUGAAAGAACUCCAGAAGGCACAUGAGGAUCACCCAUGUAGAUG | 39.5 nM | 86.6 nM | – | – |
| UUGAGGUCAGGAUAUGCAUGGCGGGACUUGCGUCGUGGCGUGGAGAAGGGACAUGAGGAUCACCCAUGUGGAGC | 55.6 nM | 62 nM | – | – |
| CCUCAGUAAGGAUAUCAGCUUAGUAGGUUGGUAAUGAGAGCUGAGAAGGUACAUGAGGAUCACCCAUGUUAGUU | 26.1 nM | 80.8 nM | – | – |
| AUUAGACAUGAGGAUCACCCAUGUAGGCAGUCAUGAGGAUAUGGACAAGGUGCUCAAGGUCCAGAAGGCAUACGCC | – | – | 29.3 nM | 18.5 nM |
| GGGCUCGGUGUGAGGAUAUGCUCGGGUAAAUCUGGGUAGAAGGCACAUGAGGAUCACCCAUGUAAGCUGGGUCU | 33.9 nM | 33.9 nM | – | – |
| CCAUGGCUGUGAGGAUAUGUCUGACAAAGUCAGACAGAAGGUACAUGAGGAUCACCCAUGUGAAGAAAACCACAUUUGCCAUGG | 6 nM | 6.44 nM | – | – |
| CGUUAAUAUCGAGGAUAUGUCUAGACACAUGAGGAUCACCCAUGUAUGUGUAUAGAAGGCGAUAUUAACAGCAUGUUACAUGCC | – | – | 45.5 nM | 16.3 nM |
| GGGCCCGGAGGAUAUACAUGAGGAUCACCCAUGUAGGGCCCGGGUAUUCCCGGGCCCUGUAGAAGGCCGGGUUU | 14.3 nM | 18.8 nM | – | – |
| AAUGUGUCAGGAUAUUGUUAGUUUAGUUGUUUGUAUUAGUUCGAGAAGGGACAUGAGGAUCACCCAUGUUGUAA | 40.1 nM | 31.9 nM | – | – |
| UUAUUAGGACAGAAGGGUAGACAUGAGGAUCACCCAUGUAAUAUAAGGUGCAGGAUAUGUAAUAAUUGAGAUUCAUCAUUUUGC | – | – | 198 nM | 142 nM |
| UGGUACUAGGGAGGAUAUGGGAAGAUACAUGAGGAUCACCCAUGUUUAAGAAUGCCGAGAGGCAACUAGAAGGGCCUAGUACCU | – | – | 804 nM | 280 nM |
